From ChEMBL document CHEMBL4819012, “Discovery of novel 2-aryl-3-sulfonamido-pyridines (HoAns) as microtubule polymerization inhibitors with potent antitumor activities” (Eur J Med Chem, 2021)

Legend:
[1] = test system: RKO; test: Induction of cell cycle arrest in human RKO cells assessed as accumulation of cells in S phase at 0.5 uM measured after 24 hrs by PI staining based flow cytometry method (reference value: 49.66%); format: functional
[2] = molecular target: Tubulin beta (Homo sapiens) (UniProt P68371+Q9H4B7+Q13509+P04350+Q3ZCM7+P07437+Q13885+Q9BVA1+Q9BUF5+A6NNZ2); test: Inhibition of N,N'-Ethylenebis(iodoacetamide) binding to beta tubulin in human SW-620 cells preincubated for 2 hrs followed by addition of EBI and measured after 2 hrs by western blot assay; format: cell-based; details: dose 10-40 µM
Outline: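 SW620 cells (5×10^5 per well) pretreated for 2 h with 10, 20 or 40 μM of test agent or DMSO, then given 100 μM EBI for 2 h. Lysed in SDS loading buffer. β-tubulin and β-tubulin–EBI adduct bands resolved by western blot probed with anti-β-tubulin.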

[3] = test system: HUVEC; test: Anti-vascular activity against human HUVEC cells assessed as inhibition of cell migration at 0.5 to 1 uM measured after 24 hrs by cell migration assay; format: functional, cell-based; details: dose 0.5-1 µM

inhibition [2]: Dose-Dependent Effect
SMILES: COc1ccc(S(=O)(=O)Nc2cccnc2-c2ccc(C#N)c(F)c2)cc1
Activity [1]: 46.37% | Activity [3]: Dose-Dependent Effect
